Laboratory results: ChEMBL document CHEMBL5214961, “Novel Allosteric Inhibitor-Derived AKT Proteolysis Targeting Chimeras (PROTACs) Enable Potent and Selective AKT Degradation in KRAS/BRAF Mutant Cells” (J Med Chem, 2022)
Activity calls are given as the source filed them. No cut-off for these calls is given here.

Experiments:
[1] = test system: PC-3; test: Inhibition of colony formation in human PC-3 cells at 0.1 to 10 uM incubated for 2 weeks with media replacement for every 2 days by crystal violet staining based analysis; format: functional, cell-based; settings: dose 0.1-10 µM
Method in brief: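 PC3 cells kept 14 days with compound; compound-containing medium replenished every two days. Viable cells stained with 0.5% crystal violet.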

[2] = biological target: von Hippel-Lindau disease tumor suppressor/RAC-alpha serine/threonine-protein kinase (Homo sapiens) (UniProt P31749+P40337); test: Protac activity at VHL/AKT in human PC-3 cells assessed as reduction in total Akt level at 1 uM incubated for 24 hrs by Western blot analysis; format: cell-based
Method in brief: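 Cells grown in DMEM with 10% FBS at 37 °C, 5% CO2, then exposed to compound at 1 μM for 24 h. Lysates made in 2X urea/SDS sample buffer, run on 4–12% Bis-Tris gels, transferred to PVDF, probed for total AKT overnight at 4 °C; HRP/chemiluminescence detection with β-actin as loading control.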

Chain of von Hippel-Lindau disease tumor suppressor/RAC-alpha serine/threonine-protein kinase (Homo sapiens) (P31749 whole entry, looked up): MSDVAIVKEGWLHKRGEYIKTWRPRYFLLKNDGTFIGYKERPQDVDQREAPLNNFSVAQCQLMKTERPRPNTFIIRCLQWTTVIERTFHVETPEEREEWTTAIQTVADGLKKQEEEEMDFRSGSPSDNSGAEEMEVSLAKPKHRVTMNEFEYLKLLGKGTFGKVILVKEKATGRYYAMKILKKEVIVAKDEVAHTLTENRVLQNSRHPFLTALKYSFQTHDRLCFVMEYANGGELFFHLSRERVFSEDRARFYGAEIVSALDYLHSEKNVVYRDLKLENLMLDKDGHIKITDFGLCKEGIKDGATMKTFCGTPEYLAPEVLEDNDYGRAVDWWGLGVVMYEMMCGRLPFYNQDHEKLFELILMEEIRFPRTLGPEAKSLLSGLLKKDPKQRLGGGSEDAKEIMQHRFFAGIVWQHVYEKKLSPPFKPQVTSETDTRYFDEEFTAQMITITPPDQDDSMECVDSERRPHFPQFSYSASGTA
Chain of von Hippel-Lindau disease tumor suppressor/RAC-alpha serine/threonine-protein kinase (Homo sapiens) (P40337 whole entry, looked up): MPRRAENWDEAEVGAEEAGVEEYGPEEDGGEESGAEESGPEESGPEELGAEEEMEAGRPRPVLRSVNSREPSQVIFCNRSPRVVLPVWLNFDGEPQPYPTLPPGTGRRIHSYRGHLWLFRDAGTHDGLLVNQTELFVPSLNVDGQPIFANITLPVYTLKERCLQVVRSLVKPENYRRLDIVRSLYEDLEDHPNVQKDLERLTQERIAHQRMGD

Row | SMILES | Activity [2] | inhibition [1]
1 | Cc1ncsc1-c1ccc(CNC(=O)[C@@H]2C[C@@H](O)CN2C(=O)[C@@H](NC(=O)CCCCCCCCC(=O)NCCc2cccc(-c3ccc4nc(-c5cccnc5N)n(-c5ccc(C6(N)CCC6)cc5)c4n3)c2)C(C)(C)C)cc1 | Active | Active
2 | Cc1ncsc1-c1ccc(CNC(=O)[C@@H]2C[C@@H](O)CN2C(=O)[C@@H](NC(=O)CCCCCCCC(=O)NCCc2cccc(-c3ccc4nc(-c5cccnc5N)n(-c5ccc(C6(N)CCC6)cc5)c4n3)c2)C(C)(C)C)cc1 | Active | 
3 | Cc1ncsc1-c1ccc(CNC(=O)[C@@H]2C[C@@H](O)CN2C(=O)[C@@H](NC(=O)CCCCCCCCNC(=O)CCc2cccc(-c3ccc4nc(-c5cccnc5N)n(-c5ccc(C6(N)CCC6)cc5)c4n3)c2)C(C)(C)C)cc1 | Active | 
4 | Cc1ncsc1-c1ccc(CNC(=O)[C@@H]2C[C@@H](O)CN2C(=O)[C@@H](NC(=O)CCCCCCCCCC(=O)NCCc2cccc(-c3ccc4nc(-c5cccnc5N)n(-c5ccc(C6(N)CCC6)cc5)c4n3)c2)C(C)(C)C)cc1 | Active | Active
5 | Cc1ncsc1-c1ccc(CNC(=O)[C@@H]2C[C@@H](O)CN2C(=O)[C@@H](NC(=O)CCOCCOCCOCCOCCOCCC(=O)NCCc2cccc(-c3ccc4nc(-c5cccnc5N)n(-c5ccc(C6(N)CCC6)cc5)c4n3)c2)C(C)(C)C)cc1 | Active | 
6 | Cc1ncsc1-c1ccc(CNC(=O)[C@@H]2C[C@@H](O)CN2C(=O)[C@@H](NC(=O)CCCCCCCNC(=O)CCc2cccc(-c3ccc4nc(-c5cccnc5N)n(-c5ccc(C6(N)CCC6)cc5)c4n3)c2)C(C)(C)C)cc1 | Active | 
7 | Cc1ncsc1-c1ccc(CNC(=O)[C@@H]2C[C@@H](O)CN2C(=O)[C@@H](NC(=O)CCCCCCCCCNC(=O)CCc2cccc(-c3ccc4nc(-c5cccnc5N)n(-c5ccc(C6(N)CCC6)cc5)c4n3)c2)C(C)(C)C)cc1 | Active | 
8 | Cc1ncsc1-c1ccc(CNC(=O)[C@@H]2C[C@@H](O)CN2C(=O)[C@@H](NC(=O)COCCOCCOCCOCCOCC(=O)NCCc2cccc(-c3ccc4nc(-c5cccnc5N)n(-c5ccc(C6(N)CCC6)cc5)c4n3)c2)C(C)(C)C)cc1 | Active | 

Now from value to compound, other results behind:

Row | Activity [2] | SMILES | inhibition [1]
9 | Active | Cc1ncsc1-c1ccc(CNC(=O)[C@@H]2C[C@@H](O)CN2C(=O)[C@@H](NC(=O)COCCOCCNC(=O)CCc2cccc(-c3ccc4nc(-c5cccnc5N)n(-c5ccc(C6(N)CCC6)cc5)c4n3)c2)C(C)(C)C)cc1 | 
10 | Active | Cc1ncsc1-c1ccc(CNC(=O)[C@@H]2C[C@@H](O)CN2C(=O)[C@@H](NC(=O)CCOCCNC(=O)CCc2cccc(-c3ccc4nc(-c5cccnc5N)n(-c5ccc(C6(N)CCC6)cc5)c4n3)c2)C(C)(C)C)cc1 | 
11 | Active | Cc1ncsc1-c1ccc(CNC(=O)[C@@H]2C[C@@H](O)CN2C(=O)[C@@H](NC(=O)COCC(=O)NCCc2cccc(-c3ccc4nc(-c5cccnc5N)n(-c5ccc(C6(N)CCC6)cc5)c4n3)c2)C(C)(C)C)cc1 | 
12 | Active | Cc1ncsc1-c1ccc(CNC(=O)[C@@H]2C[C@@H](O)CN2C(=O)[C@@H](NC(=O)COCCNC(=O)CCc2cccc(-c3ccc4nc(-c5cccnc5N)n(-c5ccc(C6(N)CCC6)cc5)c4n3)c2)C(C)(C)C)cc1 | 
13 | Active | Cc1ncsc1-c1ccc(CNC(=O)[C@@H]2C[C@@H](O)CN2C(=O)[C@@H](NC(=O)CCOCCOCCNC(=O)CCc2cccc(-c3ccc4nc(-c5cccnc5N)n(-c5ccc(C6(N)CCC6)cc5)c4n3)c2)C(C)(C)C)cc1 | 
14 | Active | Cc1ncsc1-c1ccc(CNC(=O)[C@@H]2C[C@@H](O)CN2C(=O)[C@@H](NC(=O)COCCOCCOCCNC(=O)CCc2cccc(-c3ccc4nc(-c5cccnc5N)n(-c5ccc(C6(N)CCC6)cc5)c4n3)c2)C(C)(C)C)cc1 | 
15 | Active | Cc1ncsc1-c1ccc(CNC(=O)[C@@H]2C[C@@H](O)CN2C(=O)[C@@H](NC(=O)CCOCCC(=O)NCCc2cccc(-c3ccc4nc(-c5cccnc5N)n(-c5ccc(C6(N)CCC6)cc5)c4n3)c2)C(C)(C)C)cc1 | 
